Only some compounds are listed: those with a hit (about 4% of all), similar ones and a draw of the others.
E-selectin induc – induces E-selectin expression in human endothelial cells; P16581; HUVEC E-selectin immunofluorescence imaging; normalized: neutral wells 0, TNF-alpha wells 100; activation, % at 7.58 µM; 260,000 compounds, 0.37% hits; AID 686992;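 active means mean E-selectin-positive cell signal at least 10% of the positive control, reached in at least 60% of replicates, without over 20% cell loss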
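Test system: HUVEC; input: 3,000 HUVEC/well; measured by: immunofluorescence imaging; read-out: % PE-positive cells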
Statin myotox sup – suppression of simvastatin myotoxicity; C2C12 myotubes + simvastatin, ATP luminescence, 48 h; scaled: DMSO 0, geranylgeraniol control 100; rescue of ATP level, % at 7.49 µM; 330,000 compounds, 0.78% hits;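 active means mean ATP rescue above about 67%, or every replicate alone reaching that limit, limit read from the data, passing the limit was not always enough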;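 further: myotubes were challenged with 10 µM simvastatin during compound exposure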
FN deposition inh – fibronectin deposition inhibition | AH1F fibroblasts, Alexa488-fibronectin deposition fluorescence, overnight | 350,000 compounds, 0.086% hits | inhibition, % at 12.6 µM | AID 743247;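 active means mean inhibition across replicates of 30% or more, regardless of how many single replicates reach that level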
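Test system: AH1F fibroblast monolayer depositing Alexa488-labelled fibronectin into matrix. Input: 10000 cells per well. Technique: fluorescence, ex 485 nm, em 525 nm. Buffer or medium: DMEM plus 2% serum, read in PBS. Timing: 1 h cell adhesion before compound, then overnight fibronectin incubation. Compound: single dose, pinned. Read-out basis: inhibition from reduced deposited-fibronectin fluorescence.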
SIRT5 inh – blocks human SIRT5 desuccinylation of peptide | Q9NXA8 | Purified SirT5, succinyl-peptide AMC, trypsin-coupled fluorescence | inhibition, % at 15 µM | 330,000 compounds, 1.1% hits; in the data active means inhibition above about 15%
Target sequence (Q9NXA8 whole entry, looked up): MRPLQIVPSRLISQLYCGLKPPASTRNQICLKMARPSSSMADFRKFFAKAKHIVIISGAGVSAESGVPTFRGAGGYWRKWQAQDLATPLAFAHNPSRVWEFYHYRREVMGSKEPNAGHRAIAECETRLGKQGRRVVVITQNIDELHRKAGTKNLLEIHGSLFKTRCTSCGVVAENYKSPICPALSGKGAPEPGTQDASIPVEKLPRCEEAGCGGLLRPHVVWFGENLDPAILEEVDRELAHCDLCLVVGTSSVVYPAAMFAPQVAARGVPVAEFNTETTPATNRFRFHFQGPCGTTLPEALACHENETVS
rRNA inh HTS – inhibitors of bacterial rRNA selective over humanized ribosomes | E. coli WT GFP vs humanized-ribosome RFP mutants, fluorescence, 24 h; hits give low values; DMSO median 0, no signal -100 | GFP signal change (wild-type ribosome), % (concentration not given with the values) | 350,000 compounds, 1.6% hits | AID 720706;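 active means significant combined selectivity score with lowered wild-type GFP, culture density cut under 30%, mutant RFP and density less affected; inactive means any of these conditions unmet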
FGF22 binding – FGF22 (human) thermal shift binding | recombinant FGF22 thermal shift, SYPRO orange fluorescence; percent of sucrose octasulfate shift, DMSO zero | AID 651658 | 340,000 compounds, 1.5% hits | activity (Tm shift, normalised), % at 9.99 µM | Q9HCT0;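 active means mean Tm shift, scaled 0 neutral to 100 positive control, at about 1.3% or above, every replicate too, limit read from the data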
Target sequence (Q9HCT0 whole entry, looked up): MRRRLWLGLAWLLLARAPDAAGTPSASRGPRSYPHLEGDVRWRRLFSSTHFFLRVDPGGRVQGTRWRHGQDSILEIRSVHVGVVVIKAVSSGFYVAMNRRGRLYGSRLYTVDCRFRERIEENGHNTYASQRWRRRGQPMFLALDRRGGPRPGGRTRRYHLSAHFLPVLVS
Of the large screens only hits and unclear results are named; the others gave an inactive call.

CCOC(=O)Cc1csc(NC(=O)CC)n1	none (no result: E-selectin induc, SIRT5 inh, FGF22 binding)
Cc1ccc(Cc2c(-c3ccccc3)nc3ccc(Br)cn23)cc1	none
O=C1CC(SC(=Nc2ccccc2)Nc2ccccc2)C(=O)N1c1cccc2ccccc12 (stereo not given)	Statin myotox sup 120 (no result: E-selectin induc, FN deposition inh, SIRT5 inh, rRNA inh HTS, FGF22 binding)
COc1cc(/C=C/C(=O)OCC(=O)N2CCC(Cc3ccccc3)CC2)ccc1O	rRNA inh HTS -32 (no result: Statin myotox sup, SIRT5 inh)
COc1ccc(NC(=O)N(C)C[C@@H]2Oc3ccc(NS(=O)(=O)c4cccs4)cc3C(=O)N([C@H](C)CO)C[C@@H]2C)cc1	none (no result: FN deposition inh)
O=S(=O)(Nc1ncnc2scc(-c3ccc(F)cc3)c12)c1cc(F)ccc1F	FGF22 binding 2.8
C[C@@H]1CN([C@H](C)CO)C(=O)c2cc(NC(=O)CCCN(C)C)ccc2O[C@@H]1CN(C)Cc1ccc(Oc2ccccc2)cc1	none (no result: FN deposition inh)
O=C(Nc1cc(S(=O)(=O)N2CCOCC2)ccc1O)c1ccc(NS(=O)(=O)c2ccc(Cl)s2)cc1	none (no result: E-selectin induc, Statin myotox sup)
O=C(c1cccnc1)N1CCCCN2[C@H](CO)[C@@H](c3ccc(C#Cc4ccccn4)cc3)[C@H]2C1	none (no result: FN deposition inh)
CN(C)S(=O)(=O)c1ccc2c(c1)nc(CCC(=O)O)n2C	none (no result: FGF22 binding)
O=S(=O)(c1cccc(NC(=S)N2CCN(c3cccc(Cl)c3)CC2)c1)C(F)F	none
CC(C)N(C(=O)COC(=O)[C@H](C)NC(N)=O)c1ccccc1	FGF22 binding 43 (no result: E-selectin induc, Statin myotox sup, FN deposition inh)
CC(=O)N1N=C(N)SC12CCCC2	SIRT5 inh 20 (no result: E-selectin induc)
O=C(NC(=S)Nc1ccc(O)cc1)c1ccccc1Cl	none (no result: E-selectin induc)
C=CCOC(=O)c1ccc(-n2cncn2)nc1	Statin myotox sup 134 (no result: E-selectin induc, SIRT5 inh, rRNA inh HTS, FGF22 binding)
CCN(CC)S(=O)(=O)c1cccc(NC(=O)COc2ccc(F)cc2Br)c1	rRNA inh HTS -27.0 (no result: Statin myotox sup)
COc1ccc(S(=O)(=O)Nc2ccc3c(c2)C(=O)N([C@H](C)CO)C[C@H](C)[C@@H](CN(C)Cc2ccc(Cl)c(Cl)c2)OCCCC[C@@H](C)O3)cc1	none (no result: Statin myotox sup, FN deposition inh)
COc1cc(/C=C(\C#N)C(=O)c2ccc(O)c(O)c2)cc(I)c1O	SIRT5 inh 20.4 (no result: rRNA inh HTS)
CC(C)NC(=O)N1[C@@H]2CN(CC(F)(F)F)C[C@H]1C2c1ccccc1 (stereo not given in full)	none (no result: E-selectin induc, Statin myotox sup, SIRT5 inh, FGF22 binding)
COc1cc2c(cc1OC)CN(CC(=O)Nc1ccc(F)cc1F)CC2	none
COc1ccccc1-c1nnc(-c2ccc(C)cc2)o1	none (no result: Statin myotox sup)
COc1ccccc1CNc1cncnc1	rRNA inh HTS -23
CC(C)NC(=O)Nc1ccc2c(c1)C(=O)N([C@@H](C)CO)C[C@H](C)[C@H](CN(C)Cc1ccncc1)O2	none (no result: E-selectin induc, FN deposition inh)
COc1ccc(CCCc2nnc(SCc3nc4ccccc4c(=O)[nH]3)n2C)cc1C	FGF22 binding 43 (no result: E-selectin induc)
CNC[C@H]1Oc2ccc(N(C)C)cc2C(=O)N([C@@H](C)CO)C[C@H]1C	E-selectin induc 129 (no result: FGF22 binding)
CC1CN(S(=O)(=O)c2cccc(C(=O)N=c3sccn3C)c2)CC(C)O1 (stereo not given)	rRNA inh HTS -21
COc1n[nH]c(C(=O)NCc2ccccc2)c1[N+](=O)[O-]	none (no result: Statin myotox sup)
COc1ccc(/C(N)=N/OC(=O)COc2ccccc2Cl)cc1	none
COc1cc(O)ccc1C=O	none (no result: Statin myotox sup)
CCOc1cc(/C=N/NC(=O)c2cccnc2)cc(Br)c1OCC(N)=O	FGF22 binding 43.7 (no result: Statin myotox sup)
O=C(Cc1ccc(Cl)cc1)Nc1ccc(S(=O)(=O)Nc2cnc3ccccc3n2)cc1	rRNA inh HTS -34 (no result: E-selectin induc, Statin myotox sup)
C=C1CCN(c2ccc(C(=O)NCc3ccc(C)cc3)cc2[N+](=O)[O-])CC1	Statin myotox sup 120 (no result: E-selectin induc)
N=c1c2c(n(Cc3ccc([N+](=O)[O-])cc3)c3c1CCC3)CCCC2	none (no result: Statin myotox sup)
Cc1cc(NCCCn2ccnc2)n2ncc(-c3ccc(Cl)cc3)c2n1	none (no result: E-selectin induc, FN deposition inh, SIRT5 inh, rRNA inh HTS, FGF22 binding)

Assay outcomes: PubChem BioAssay, Broad Institute
